High-throughput results: PubChem, several laboratories
BB579 growth dn: chemicals that inhibit yeast BB579 growth in restrictive medium (lifespan-shortening candidates). AID 804. S. cerevisiae BB579 growth, OD615, 48 h. actives 0.51% (n = 140,000). inhibition, % at 10 µM;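 active = inhibition above a set limit, 3 SD over the mean compound inhibition, cut at about 44% in these data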
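controls = amphotericin B 10 µg/mL, positive | assay system = DeaD yeast strain BB579 | schedule = 48 h compound exposure at 30 °C after 4 h preincubation | detection = OD615 turbidity measurement | medium = restrictive CSMM-D medium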
RAM network inh: blocks the yeast RAM network. inhibition, % at 50 µM. actives 1.8% (n = 190,000). S. cerevisiae dse1pr::URA3 reporter, 5-FOA growth OD615, 2 d; analog-sensitive cbk1-as2 kinase mutant strain;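 active = inhibition above a set limit, 3 SD over mean compound inhibition, cut at about 8.4% in these data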;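 also: inhibition rescues growth on 5-FOA so higher OD means more RAM inhibition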
sdo1 growth: restores growth of sdo1-depleted yeast; S. cerevisiae sdo1-depleted JHY4D growth rescue, OD600 30 h; active compounds read high; pdr5 snq2 efflux-pump mutant strain; z-score at 10 µM; actives 0.21% (n = 140,000);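 active = z-score above 3 at both the 24 hr and the 30 hr optical density reads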
Yeast lifespan up: yeast lifespan extension. actives 0.68% (n = 130,000). S. cerevisiae growth with nicotinamide, OD615; deaD strain in restrictive glucose medium. inhibition of the nicotinamide effect, % at 10 µM;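 active = inhibition above a set limit, placed 3 SD over the median of all compounds, cut at about 26% in these data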
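assay system = DeaD-strain S. cerevisiae | measured by = absorbance at 615 nm | probe or stimulus = nicotinamide 1.5 mM | buffer or medium = CSMM-D glucose medium, restrictive | times = 48 h at 30 °C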
RAM efflux-def: restores 5-FOA growth of efflux-deficient yeast | shares compounds with RAM network inh | S. cerevisiae efflux-deficient reporter strain, 5-FOA growth OD615, 2 days | max inhibition, % | 1,200 tested, under 10 active | AID 1305; call rule not given here
A number is an active result; – = inactive; · = not tested or not shown. Compounds with a hit are over-represented: about 2.7% of the library has one in this group of screens.

SMILES	BB579 growth dn	RAM network inh	sdo1 growth	Yeast lifespan up	RAM efflux-def
CN(C)S(=O)(=O)c1cccc(NC(=S)NCCc2ccccn2)c1	·	–	·	·	·
C/C=C/c1ccc(OCCCCNCc2ccco2)c(OC)c1	·	–	·	·	·
CCN(CC)S(=O)(=O)c1cccc(C(=O)c2c(C)cc3ccccn23)c1	–	15	–	–	–
CCN(CC)c1ccc(C=C2C(=O)OC3(CCCCC3)OC2=O)cc1	·	–	·	·	·
CCN(CC)S(=O)(=O)c1cccc(-c2nnc(SCCOc3ccccc3C)o2)c1	–	12	–	–	–
Cc1ccc(SCCNC(=O)c2ccc(C)c(S(=O)(=O)Nc3cccc(C)c3)c2)cc1	–	16	–	–	–
COC(=O)CSc1nnnn1-c1ccccc1	–	–	–	–	·
COc1ccc(O)c(C(=O)c2cc(C(=O)NCCc3ccccc3)c(=O)n(CCc3ccccc3)c2)c1	–	–	–	–	·
CC(C)c1nc(SCC(=O)Nc2c[nH]c(=O)[nH]c2=O)c2cnn(-c3ccccc3)c2n1	·	–	·	·	·
O=C(Cc1cccs1)N1CCN(c2nc(-c3ccc(Cl)cc3)cs2)CC1	–	14	–	–	–
COc1ccc(/C=C2\SC(=S)N(CC(=O)OCC(=O)Nc3ccc([N+](=O)[O-])cc3OC)C2=O)cc1	·	18	·	·	–
CC1=NOC(=O)/C1=C/c1ccc(N(C)C)cc1	–	–	–	–	·
CCCN(CC1CC1)C(=O)COC(=O)c1ccc(CNS(=O)(=O)c2ccc(F)c(Cl)c2)cc1	–	12	–	–	–
C1CCC2=NCCCN2CC1	–	–	–	–	·
Fc1ccc(N2CCN(c3nc(-c4ccco4)cc(C(F)(F)F)n3)CC2)cc1	–	14	–	–	–
CCOC(=O)c1ccc(N2N=C(C)/C(=C/C=C/c3ccco3)C2=O)cc1	–	–	–	·	·
O=C(CNS(=O)(=O)c1c(Cl)cccc1Cl)OCc1csc(-c2ccccc2)n1	–	13	–	–	–
Cc1ccc(/C=N/N=C2/NC(=O)C(CC(=O)N3CCOCC3)S2)cc1 (stereo not drawn)	·	–	·	·	·
O=C(O)CC1S/C(=N/N=C/c2ccc(Br)cc2)N(c2ccccc2)C1=O (stereo not drawn)	·	13	·	·	–
CCN(CC)C1CCN(C(=O)c2cc(COc3ccc(F)cc3Cl)on2)C1 (stereo not drawn)	·	–	·	·	·
O=C(CCSc1ccc(Cl)cc1)c1cccs1	–	–	–	–	·
O=c1c2cc(Br)ccc2nc(-c2ccc([N+](=O)[O-])cc2)n1O	·	–	·	·	·
O=c1c2ccccc2c(-c2ccccc2)nn1Cc1ccc(Cl)cc1	–	14	–	–	–
COc1ccc(/C=C/C(=O)c2ccc(Cl)cc2)c(OC)c1	–	12	–	–	–
N#C/C(=C\Nc1ccccc1SC(F)(F)F)c1nc(-c2ccc(F)cc2)cs1	–	–	–	–	·
SMILES	BB579 growth dn	RAM network inh	sdo1 growth	Yeast lifespan up	RAM efflux-def
CN(C)C(=O)CSc1nnc(-c2cc(-c3cccs3)nc3ccccc23)o1	–	–	–	–	·
COc1ccc(CNc2oc(COc3ccc(Cl)cc3)nc2C#N)cc1	–	13	–	–	–
O=C(Nc1nnc(C2CC2)s1)C1CCCCN1S(=O)(=O)c1ccccc1 (stereo not drawn)	·	–	·	·	·
N#CCc1ccc(NS(=O)(=O)c2ccc(C3CCCCC3)cc2)cc1	–	11	–	–	–
COc1ccc(N(C)S(=O)(=O)c2cccc(C(=O)NCC3CCCCC3)c2)cc1	·	13	·	·	–
CCc1ccc(CN(C)C(=O)CCc2nc3ccccc3n(-c3ccc(OC)cc3)c2=O)cc1	·	–	·	·	·
CCOC(=O)CSc1nc2ccccc2c(=O)n1CC1CCCC1	–	18	–	·	–
Cc1cccc(/C=C(\c2nc3ccccc3[nH]2)S(=O)(=O)c2ccccc2)c1	–	–	–	–	·
CCOC(=O)N1CCN(C(=O)CS(=O)(=O)c2cn(Cc3ccccc3C)c3ccccc23)CC1	–	–	–	–	·
CC(=O)Nc1nc(COc2ccccc2)cs1	–	–	–	–	·
CCCCCOc1ccc(C(=O)OCC(=O)Nc2cc(C)c(C)cc2[N+](=O)[O-])cc1	–	12	–	–	–
COc1ccc(CCNC(=O)c2ccc(Cl)c(S(=O)(=O)N(C)c3ccccc3)c2)cc1	–	17	–	–	–
CS(=O)(=O)c1ccc(S(=O)CC(=O)Oc2ccc(Cl)cc2)c([N+](=O)[O-])c1 (stereo not drawn)	·	–	·	·	·
C=CC[n+]1c(-c2ccc(Cl)cc2Cl)csc1Nc1c(C)n(C)n(-c2ccccc2)c1=O	·	–	·	·	·
C/[N+]([O-])=C\C1C(=O)CC(C)(C)CC1=O	·	–	·	·	·
CCOC(=O)c1cc2oc(C)cc2n1CC(=O)OC1CCCCC1	–	–	–	–	·
COCCCNc1nc(SCc2ccccc2)nc2sc3c(c12)CCC3	–	16	–	–	–
Cc1ccccc1OCC(=O)OCC(=O)c1ccc(OCc2ccccc2)cc1	–	12	–	–	–
CCOc1ccc(NS(=O)(=O)c2ccc(NC(=S)NC(=O)CC(C)C)cc2)cc1	–	12	–	–	–
O=C(c1ccccc1)N(Cc1cccnc1)C1(C(=O)Nc2ccccc2)CCCCC1	–	16	–	–	–
Cc1ccc(NC(=S)NC2CCN(Cc3ccccc3)CC2)cc1C	·	–	·	·	·
O=C(CNS(=O)(=O)c1ccc2ccccc2c1)OCc1csc(-c2ccccc2)n1	–	14	–	–	–
COc1ccccc1Nc1nc2c(C)cccc2cc1C#N	–	13	–	–	–
O=C(CSc1nc(SCC(=O)NCc2ccccc2)n(-c2ccccc2)n1)NCc1ccccc1	–	36	–	–	–
COc1ccc(N2CCN(c3oc(COc4ccc(Cl)cc4)nc3C#N)CC2)cc1	–	13	–	–	–
SMILES	BB579 growth dn	RAM network inh	sdo1 growth	Yeast lifespan up	RAM efflux-def
O=c1ccc2cc(S(=O)(=O)Nc3ccc(F)cc3)ccc2o1	–	–	–	–	·
O=C(c1ccccc1)[C@H]1CC=CC[C@H]1C(=O)O	–	–	–	–	·
CCOC(=O)c1c(NC(=O)COC(=O)CCS(=O)(=O)c2ccc(C)cc2)sc(C)c1C	–	14	–	–	–
O=S(=O)(Nc1nc2ccccc2nc1Nc1ccc2c(c1)OCCO2)c1cccs1	–	12	–	–	–
Cc1cc(C)c(S(=O)(=O)NCc2ccc3c(c2)cc(C)n3C)c(C)c1	–	14	–	–	–
CC1(C)CC(=O)C2=C(C1)c1c(ccc3ccccc13)NC2c1ccco1 (stereo not drawn)	–	16	–	–	–
Cc1ccc(C(=O)COc2ccccc2-c2ccccc2)cc1	–	–	–	–	·
CC(C)[C@H](NS(=O)(=O)c1ccccc1)C(=O)OCC(=O)Nc1ccccc1Sc1ccccc1	–	15	–	–	–
CCOC(=O)C1CN(S(=O)(=O)c2cccc(C(F)(F)F)c2)c2cc(CC(=O)OC)ccc2O1 (stereo not drawn)	–	16	–	–	–
CCCn1c2ccc(F)cc2c2nnc(NN)nc21	·	–	·	·	·
COc1ccc(/C=C/C(=O)N(c2ccccn2)C2CCCCC2)cc1OC	·	–	·	·	·
O=c1c2ccccc2c(C=NCCc2ccccc2)c(O)n1Cc1ccccc1	–	13	–	–	–
Cc1ccc(S(=O)(=O)Cn2nnnc2C(c2ccccn2)N2CCN(c3ccccc3)CC2)cc1 (stereo not drawn)	–	–	–	–	·
Cc1ccc(N(CC(=O)NCC2CCCO2)C(=O)CCC(=O)Nc2ccccn2)cc1 (stereo not drawn)	·	–	·	·	·
